The source made the active and inactive calls.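 The calls were made as follows, unless noted: active = mean duplicate potentiation above the buffer control mean plus 5 SD of buffer wells; inactive = the rest.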
Assays:
[1] = nonspecific flux increase, KCNQ1-free cells – parental CHO cells, counter-screen for KCNQ1 potentiator project (AID 493006;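 active = duplicate-averaged activation above buffer control mean plus 5 SD of those controls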;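 as to activation: fluorescence ratio of max minus min over baseline after K+ and Tl+ depolarization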); conditions: parental CHO-K1 cells, FluxOR thallium flux, at 10 µM; hits give high values
Summary of the method: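 Benchmarks – buffer and R-L3 controls · Assay system – untransfected host CHO-K1 cells with FluxOR thallium dye · Measure – fluorescence change ratio scaled 0% buffer, 100% R-L3 · Technique – kinetic thallium-flux fluorescence · Timing – overnight 37 °C plating, 90 min RT dye, 20 min compound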

[2] = target: Potassium voltage-gated channel subfamily KQT member 1 (Homo sapiens) (UniProt P51787); test: enhancement of KCNQ1 channel thallium flux – FluxOR thallium flux, CHO cells, duplicates, confirmation (AID 493007;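 active = potentiation averaged over duplicate wells exceeding buffer-only control mean by more than 3 SD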;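 as to outcome: cells depolarized by a potassium plus thallium sulfate stimulus after compound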); conditions: KCNQ1 cell line, FluxOR thallium flux fluorescence, at 10 µM; hits give high values, % of reference activator effect, buffer zero
Potassium voltage-gated channel subfamily KQT member 1 (Homo sapiens), sequence (P51787 whole entry, looked up): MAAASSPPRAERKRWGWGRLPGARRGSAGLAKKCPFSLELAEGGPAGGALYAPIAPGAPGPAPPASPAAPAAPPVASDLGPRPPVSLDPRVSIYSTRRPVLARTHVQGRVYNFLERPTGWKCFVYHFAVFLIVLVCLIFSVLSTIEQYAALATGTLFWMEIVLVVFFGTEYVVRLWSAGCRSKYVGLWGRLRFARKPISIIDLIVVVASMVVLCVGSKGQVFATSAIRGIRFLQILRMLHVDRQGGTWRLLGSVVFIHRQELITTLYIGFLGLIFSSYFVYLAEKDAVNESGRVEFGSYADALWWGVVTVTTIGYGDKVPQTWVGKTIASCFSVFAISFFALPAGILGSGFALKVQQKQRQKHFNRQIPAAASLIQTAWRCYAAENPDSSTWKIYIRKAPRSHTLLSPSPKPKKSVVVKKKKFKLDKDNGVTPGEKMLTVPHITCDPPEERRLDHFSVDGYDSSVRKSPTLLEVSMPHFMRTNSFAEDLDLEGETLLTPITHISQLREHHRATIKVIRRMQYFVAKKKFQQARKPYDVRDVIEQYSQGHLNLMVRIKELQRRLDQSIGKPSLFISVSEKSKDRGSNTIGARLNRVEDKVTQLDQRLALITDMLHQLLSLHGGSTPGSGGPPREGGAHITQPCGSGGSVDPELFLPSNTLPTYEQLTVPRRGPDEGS
Summary of the method: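 Material: CHO cells stably expressing the KCNQ1 potassium channel / Times: dye 90 min then compound 20 min, both at room temperature / Detection: kinetic thallium influx fluorescence with FluxOR dye, 10 s baseline, 110 s post-stimulus / Benchmarks: buffer-only wells as 0% and R-L3 activator as 100% / Replicates: each compound tested in duplicate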

[3] = target: Potassium voltage-gated channel subfamily KQT member 2 (Rattus norvegicus) (UniProt O88943); test: KCNQ2 thallium flux enhancement – KCNQ2-CHO-K1 cells, selectivity assay for KCNQ1 potentiator project (AID 493009); conditions: FluxOR thallium flux fluorescence, at 10 µM; hits give high values, scaled: buffer 0, activator control 100;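 also: assay conditions were tuned for KCNQ1 rather than KCNQ2 modulators; signal is max minus min fluorescence divided by baseline after thallium stimulus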
Potassium voltage-gated channel subfamily KQT member 2 (Rattus norvegicus), sequence (O88943 whole entry, looked up): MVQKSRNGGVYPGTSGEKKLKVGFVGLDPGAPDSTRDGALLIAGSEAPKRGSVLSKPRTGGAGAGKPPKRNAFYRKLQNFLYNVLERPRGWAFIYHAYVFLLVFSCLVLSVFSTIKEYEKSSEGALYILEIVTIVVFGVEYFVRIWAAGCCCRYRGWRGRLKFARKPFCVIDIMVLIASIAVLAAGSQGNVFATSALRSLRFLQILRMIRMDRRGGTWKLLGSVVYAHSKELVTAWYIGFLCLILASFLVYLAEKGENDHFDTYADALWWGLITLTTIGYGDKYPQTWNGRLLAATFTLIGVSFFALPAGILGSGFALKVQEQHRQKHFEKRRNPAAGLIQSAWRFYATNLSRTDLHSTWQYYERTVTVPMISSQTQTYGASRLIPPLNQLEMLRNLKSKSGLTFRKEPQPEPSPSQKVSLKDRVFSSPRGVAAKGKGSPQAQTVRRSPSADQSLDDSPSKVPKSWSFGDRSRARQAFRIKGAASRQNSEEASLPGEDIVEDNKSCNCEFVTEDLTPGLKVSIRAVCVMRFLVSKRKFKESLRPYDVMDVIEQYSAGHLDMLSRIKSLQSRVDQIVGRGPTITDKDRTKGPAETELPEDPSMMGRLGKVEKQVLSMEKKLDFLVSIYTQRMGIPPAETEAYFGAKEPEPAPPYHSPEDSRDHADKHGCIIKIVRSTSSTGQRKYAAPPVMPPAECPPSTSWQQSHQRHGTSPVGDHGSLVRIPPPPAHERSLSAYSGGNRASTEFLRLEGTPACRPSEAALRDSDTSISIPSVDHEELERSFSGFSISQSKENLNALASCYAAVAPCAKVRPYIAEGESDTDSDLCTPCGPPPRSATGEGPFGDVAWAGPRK

[4] = target: Potassium voltage-gated channel subfamily KQT member 1 (Homo sapiens) (UniProt P51787); test: KCNQ1 activators by electrophysiology – IonWorks patch clamp, KCNQ1-CHO cells, orthogonal assay for KCNQ1 potentiator project, confirmation (AID 493184;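 active = current rise at least 3 SD above the untreated control mean in each of two repeat wells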;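 as to current potentiation: percent change of the same well's current before compound addition so 0% = no change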); conditions: automated patch clamp current, at 10 µM; hits give high values
Summary of the method: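 Probe or stimulus: depolarizing pulse to +40 mV from -90 mV; Material: CHO cells carrying KCNQ1; Compound: one dose, 10 µM final; Signal: automated voltage clamp, amphotericin B perforated patch; Read-out basis: percent current increase versus pre-compound level; Buffer or medium: pH 7.4 external bath; Replication: duplicates.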

| SMILES | outcome [1] | potentiation [2] | outcome [3] | outcome [4] | activation [1] | potentiation [3] | outcome [2] | current potentiation [4] |
| --- | --- | --- | --- | --- | --- | --- | --- | --- |
| O=C(NC(=S)Nc1ccccc1N1CCCCC1)c1ccc(F)cc1Cl | inactive | 49.5% (active) | inactive | inactive |  |  |  |  |
| C=CCn1c(SCC(N)=O)nc2scc(-c3ccc(C)o3)c2c1=O |  | 79.5% (active) |  | inactive | 223% (active) | 230% (active) |  |  |
| CCCC(=O)Nc1ccc(S(=O)(=O)N2CCC(c3nc4ccccc4[nH]3)CC2)cc1 | inactive |  | inactive | inactive |  |  | inactive |  |
| Nc1nonc1C(=O)NCCN=Cc1cc(Cc2ccccc2)cc(Br)c1O | inactive |  | inactive | inactive |  |  | inactive |  |
| COc1ccccc1-c1nc(C#N)c(N2CC(C)CC(C)C2)o1 (stereo not given) | inactive |  | inactive | inactive |  |  | inactive |  |
| O=C(CCC1CCN(C(=O)c2cncs2)CC1)Nc1ccccc1 |  | 164% (active) |  | inactive | 446% (active) | 464% (active) |  |  |
| COc1ccc(OCc2cc(C(=O)N(C)CC3CCCCO3)no2)c(Cl)c1 (stereo not given) | inactive | 17.5% (active) | inactive | inactive |  |  |  |  |
| CC1CCN(C(=S)NC(=O)c2cccc([N+](=O)[O-])c2)CC1 |  | 41.5% (active) |  | inactive | 207% (active) | 189% (active) |  |  |
| CCCn1c(=S)[nH]c2sc3c(c2c1=O)CCCC3 |  | 158% (active) |  | inactive | 418% (active) | 434% (active) |  |  |
| C/C(=N\NC(=O)c1cccc(F)c1)c1ccc(Br)s1 | inactive |  | inactive | inactive |  |  | inactive |  |
| CCCc1cc2c(-c3ccccc3)cc(=O)oc2cc1OCc1ccc(C(=O)O)o1 |  | 73% (active) |  | inactive | 193% (active) | 222% (active) |  |  |
| CC1CN(S(=O)(=O)c2ccc(Cl)c(C(F)(F)F)c2)CC(C)O1 (stereo not given) | inactive |  | inactive | inactive |  |  | inactive |  |
| COc1ccc(C)cc1-n1c(C)cc(C=O)c1C | inactive | 44% (active) |  | inactive |  | 153% (active) |  |  |
| Cc1ccc(-c2csc3nc[nH]c(=S)c23)cc1C |  | 56.5% (active) |  | inactive | 223% (active) | 222% (active) |  |  |
| COc1ccc(CN2CCCC(CNC(=O)c3ccc(F)cc3)C2)c(C)c1C (stereo not given) | inactive |  | inactive | inactive |  |  | inactive |  |
| CN(C(=O)c1ccco1)c1nnc(-c2ccc(F)cc2)s1 | inactive |  | inactive | inactive |  |  | inactive |  |
| O=C(COc1ccccc1)N1CCN(S(=O)(=O)c2cccs2)CC1 | inactive |  | inactive | inactive |  |  | inactive |  |
| COc1ccc(/C=N/N=C2/NC(=O)C(c3ccccc3)S2)c(OC)c1 (stereo not given) | inactive |  | inactive | inactive |  |  | inactive |  |
| COc1ccc(OCC(=O)N2CCCC2=O)c([N+](=O)[O-])c1 | inactive |  | inactive | inactive |  |  | inactive |  |
| COc1ccc(C)cc1NC(=O)C(=O)NNC(=O)COc1ccc(Cl)cc1 |  | 195% (active) |  | inactive | 166% (active) | 258% (active) |  |  |

| SMILES | outcome [1] | potentiation [2] | outcome [3] | outcome [4] | activation [1] | potentiation [3] | outcome [2] | current potentiation [4] |
| --- | --- | --- | --- | --- | --- | --- | --- | --- |
| Cc1ccccc1-c1nc(-c2ccccn2)no1 | inactive |  | inactive | inactive |  |  | inactive |  |
| C=CCOc1c(Br)cc(/C=N/Nc2ccc(C(=O)O)cc2)cc1OCC | inactive |  | inactive | inactive |  |  | inactive |  |
| CCN(c1ccccc1)S(=O)(=O)c1ccc(OC)c(OC)c1 |  | 150% (active) |  | inactive | 167% (active) | 162% (active) |  |  |
| Cc1cccc(C(=O)Nc2ccccc2C(=O)NCc2cccnc2)c1 | inactive |  | inactive | inactive |  |  | inactive |  |
| Cc1cc2n(n1)SC(Nc1ccc(F)c(Cl)c1)N2 (stereo not given) | inactive |  | inactive | inactive |  |  | inactive |  |
| CCN(CC)S(=O)(=O)c1cccc(C(=O)N[C@H](C(=O)NNC(=O)c2ccccc2)C(C)C)c1 | inactive |  | inactive | inactive |  |  | inactive |  |
| CN(Cc1cn[nH]c1-c1ccc2c(c1)OCO2)C1CCOCC1 | inactive |  | inactive | inactive |  |  | inactive |  |
| CCCCn1c(SCC(N)=O)nc2ccc(N3CCOCC3)cc2c1=O | inactive |  | inactive | inactive |  |  | inactive |  |
| CCSc1nnc(NC(=O)[C@H](C)NC(=O)c2ccccc2Cl)s1 | inactive |  | inactive | inactive |  |  | inactive |  |
| Cc1sc2nc(C(C)C)nc(SCC(=O)NCc3ccco3)c2c1C |  | 85.5% (active) |  | inactive | 276% (active) | 280% (active) |  |  |
| O=C(c1ccc(-c2ccccc2)cc1)N1CCCC1 |  | 217% (active) |  | inactive | 188% (active) | 233% (active) |  |  |
| COc1ccc2[nH]c3c(c2c1)CCNC3C1CC=C(C)CC1 (stereo not given) | inactive |  | inactive | inactive |  |  | inactive |  |
| O=C(NC(=S)N1CCCC1)c1ccc(Cl)cc1 |  |  | inactive | inactive | 150% (active) |  | inactive |  |
| CCc1nnc(NC(=O)CCC(=O)N2CCN(C3CCCCC3)CC2)s1 | inactive |  | inactive | inactive |  |  | inactive |  |
| Cc1ccc(Oc2ccc(NC(=O)Cn3ccsc3=N)cc2)cc1 | inactive |  | inactive | inactive |  |  | inactive |  |
| COc1ccc(-c2sc(C(=O)c3ccc(Cl)cc3Cl)cc2CC(=O)O)cc1 | inactive |  | inactive |  |  |  | inactive | 33.9% (active) |
| CCOC(=O)c1sc(C)nc1C1CCN(C(=O)OCC)CC1 | inactive |  | inactive | inactive |  |  | inactive |  |
| Cc1ccc(-c2csc3nc[nH]c(=S)c23)cc1 |  | 124% (active) |  | inactive | 308% (active) | 300% (active) |  |  |
| O=C(Nc1ccncc1)c1ccc([N+](=O)[O-])cc1Cl | inactive |  | inactive | inactive |  |  | inactive |  |
| CC(C)n1c(O)c(N=NC(=O)C2COc3ccccc3O2)c2ccccc21 (stereo not given) |  | 66.5% (active) |  | inactive | 234% (active) | 208% (active) |  |  |

| SMILES | outcome [1] | potentiation [2] | outcome [3] | outcome [4] | activation [1] | potentiation [3] | outcome [2] | current potentiation [4] |
| --- | --- | --- | --- | --- | --- | --- | --- | --- |
| O=C(/C=C/c1ccc(Br)cc1)NC(=S)Nc1ccc(S(=O)(=O)Nc2nccs2)cc1 | inactive |  | inactive | inactive |  |  | inactive |  |
| NC(=O)c1nsc(C(=O)N(CC(=O)NC2CCCCC2)c2ccc(Cl)cc2)c1N | inactive |  | inactive | inactive |  |  | inactive |  |
| C=CCn1c(=S)[nH]c2ccc(Br)cc2c1=O |  | 51% (active) |  | inactive | 208% (active) | 200% (active) |  |  |
| NNc1nc2ccc(Cl)cc2s1 | inactive |  | inactive | inactive |  |  | inactive |  |
| C=CCn1c(SCc2ccc(C(=O)O)cc2)nc2sc(C)c(C)c2c1=O |  | 72.5% (active) |  | inactive | 216% (active) | 236% (active) |  |  |
| O=C1/C(=C/c2cccc(F)c2)SC(=S)N1NS(=O)(=O)c1ccccc1 |  |  | inactive | inactive | 146% (active) |  | inactive |  |
| Nc1nc(N)c2sc3nc4c(cc3c2n1)CCC4 | inactive |  | inactive | inactive |  |  | inactive |  |
| Cc1nn(CC(=O)NC(C)c2ccccc2)c(=O)c2ccccc12 (stereo not given) |  | 85.5% (active) |  | inactive | 150% (active) | 172% (active) |  |  |
| CC(C)C(NC(=O)Nc1ccccc1)C(=O)Nc1cccc(S(=O)(=O)N(C)C)c1 (stereo not given) |  | 67.5% (active) |  | inactive | 232% (active) | 232% (active) |  |  |
| COc1ccc(C(=O)N2CCC(N3CCN(c4ccccc4)CC3)CC2)cc1 | inactive |  | inactive | inactive |  |  | inactive |  |
| CCOc1ccc(N=Nc2ccc(O)c3ncccc23)cc1 | inactive | 17.5% (active) | inactive | inactive |  |  |  |  |
| O=c1c2cc(Cl)cc(Cl)c2nc2n1CCC2 | inactive |  | inactive | inactive |  |  | inactive |  |
| O=C(NC(=S)N1CCCc2ccccc21)c1ccc(Br)cc1 |  | 112% (active) |  | inactive | 222% (active) | 300% (active) |  |  |
| O=C(Nc1nnc(-c2ccco2)o1)c1cccc(Cl)c1 | inactive |  | inactive | inactive |  |  | inactive |  |
| CCOC(=O)c1ccc(NC(=S)N2CCSC2c2ccc(Br)cc2)cc1 (stereo not given) | inactive |  | inactive | inactive |  |  | inactive |  |
| COc1ccccc1/C=C1\N=C(C(C)(C)C)OC1=O | inactive |  | inactive | inactive |  |  | inactive |  |
| O=C(NCC1CCCO1)c1ccc2c(c1)S(=O)(=O)c1ccccc1C2=O (stereo not given) | inactive |  | inactive | inactive |  |  | inactive |  |
| Cc1ccc(-c2c(=O)n(O)c3ccccc3[n+]2[O-])cc1 |  | 25% (active) |  | inactive | 202% (active) | 184% (active) |  |  |
| Cc1ccc(C(=O)OCC(=O)N(C)c2ccccc2)cc1C |  | 252% (active) |  | inactive | 397% (active) | 405% (active) |  |  |
| COCCn1c(SCC(=O)NCc2ccc3c(c2)OCO3)nnc1C(C)C | inactive |  | inactive | inactive |  |  | inactive |  |

Source: PubChem BioAssay
